# SENP1 inh – human SENP1 catalytic domain inhibitors, primary screen, biochemical, FRET, uHTS. AID 624204, 2012. 360,000 tested, 0.21% active. inhibition, % at 10 µM. Sentrin-specific protease 1 (Homo sapiens), Q9P0U3. recombinant SENP1 catalytic domain, CyPet-SUMO1-YPet FRET cleavage;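 active = inhibition at least 30% at 10 µM, raw YFP signal under a set limit, fluorescence ratio 0.5 to 1.5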;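 note: 0% = enzyme with DMSO and 100% = no enzyme wells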
# Target sequence (Q9P0U3 419-644 limits assumed): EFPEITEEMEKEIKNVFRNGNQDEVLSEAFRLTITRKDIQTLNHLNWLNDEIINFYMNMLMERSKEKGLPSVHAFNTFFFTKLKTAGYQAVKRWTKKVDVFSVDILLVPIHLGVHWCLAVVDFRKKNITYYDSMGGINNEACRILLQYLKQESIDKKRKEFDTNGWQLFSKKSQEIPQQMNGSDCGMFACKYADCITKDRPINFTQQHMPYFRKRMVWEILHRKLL
#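 Test system: human SENP1 catalytic domain; medium: Tris pH 8 buffer plus EDTA, NaCl, BME, BSA, NP40, catalase; incubation: 50 min reaction at room temperature; technique: FRET, CFP and YFP emission; controls: no-enzyme low control and enzyme-plus-DMSO high control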
# SENP7 block – SENP7 protease inhibitors, primary screen, biochemical, luminescence, uHTS; Sentrin-specific protease 7 (Homo sapiens), Q9BQF6; recombinant SENP7, Z-RLRGG-aminoluciferin luminescence, 40 min; inhibition, % at 5 µM; 330,000 tested, 1.5% active; AID 434973, 2010;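 active = inhibition above about 50% at the single test dose, limit read from the data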;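 note: plate controls were DMSO with enzyme for no effect and no enzyme buffer wells for full effect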
# SENP6 inh – SENP6 protease inhibitors, primary screen, biochemical, luminescence, uHTS; inhibition, % at 10 µM; Sentrin-specific protease 6 (Homo sapiens), Q9GZR1; 330,000 tested, 1.8% active; AID 2599, 2010; Recombinant SENP6 catalytic domain, aminoluciferin luminescence;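 active = inhibition above about 50% at the single tested dose, limit read from the data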;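 note: plate controls were DMSO wells with enzyme for no effect and DMSO wells lacking enzyme for full effect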
# SENP8 block-1 – SENP8 protease inhibitors, primary screen, biochemical, luminescence; purified SENP8, Z-RLRGG-aminoluciferin cleavage; inhibition, % at 10 µM; Sentrin-specific protease 8 (Homo sapiens), Q96LD8; 330,000 tested, 1.2% active; AID 2540, 2010; in the data active = inhibition above about 50%
# SENP8 block-2 – human SENP8 protease inhibitors, primary screen, biochemical, fluorescence, Nedd8 protein substrate, uHTS | Sentrin-specific protease 8 (Homo sapiens), Q96LD8 | inhibition, % at 20 µM | 360,000 tested, 0.64% active | recombinant SENP8 | AID 602440, 2012; in the data active = inhibition mostly above about 40%, no sharp cut-off; inactive = mostly below about 27%
# SENP8 conf – SENP8 protease inhibitors, retest, confirmation, biochemical, luminescence, single concentration; AID 488912, 2010; shares compounds with SENP7 block; 6,200 tested, 40% active; Recombinant SENP8, Z-RLRGG-aminoluciferin luminescence, 60 min; inhibition, % at 12.5 µM;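 active = mean inhibition across replicates above about 50%, limit read from the data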
# SENP6 confirm – SENP6 protease inhibitors, confirmation, biochemical, luminescence, single concentration. shares compounds with SENP7 block. recombinant SENP6, Z-RLRGG-aminoluciferin luminescence. inhibition, % at 12.5 µM. 6,200 tested, 58% active
# SENP7 confirm – SENP7 protease inhibitors, retest, confirmation, biochemical, luminescence, single concentration. shares compounds with SENP7 block. recombinant SENP7, Z-RLRGG-aminoluciferin luminescence, 40 min. inhibition, % at 12.5 µM. 6,200 tested, 69% active. AID 488917, 2010
# Casp3 SENP sel – caspase-3 protease inhibitors, confirmation, selectivity assay for SENP inhibitor project, biochemical, single concentration | shares compounds with SENP7 block | 6,200 tested, 60% active | purified caspase-3, Z-DEVD-aminoluciferin luminescence, 60 min | inhibition, % at 12.5 µM;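 active = mean inhibition above about 50%, limit read from the data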;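 note: plate controls were enzyme with DMSO for no effect and wells without caspase-3 for full effect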
# Target sequence (P42574 28-227 limits assumed): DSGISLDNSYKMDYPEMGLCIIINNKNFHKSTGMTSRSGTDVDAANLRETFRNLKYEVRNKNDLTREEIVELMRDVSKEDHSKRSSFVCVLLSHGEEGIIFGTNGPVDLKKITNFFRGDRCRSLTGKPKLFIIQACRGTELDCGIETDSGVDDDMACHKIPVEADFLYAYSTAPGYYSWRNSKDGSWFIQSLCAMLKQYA
# SENP luc ctr – interferes with luciferase luminescence in SENP counter-screen; shares compounds with SENP7 block; 6,200 tested, 39% active; inhibition, % at 12.5 µM; AID 488919; Pre-incubated SENP8/Z-RLRGG-aminoluciferin, luciferase luminescence interference;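 active = mean inhibition above about 50% when retested at one dose, limit read from the data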;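 note: plate controls were DMSO wells with completed reaction for no effect and substrate without enzyme for full effect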
# * = called active by the depositor; i = inactive; . = no result shown. Rows were chosen to be rich in hits. Some 2.5% of all compounds tested hit in one or more screens of this group.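 Rule for the calls, unless noted: active = mean inhibition above about 50% in the one-dose retest (limit read from the data); inactive = the rest.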
SMILES,SENP1 inh,SENP7 block,SENP6 inh,SENP8 block-1,SENP8 block-2,SENP8 conf,SENP6 confirm,SENP7 confirm,Casp3 SENP sel,SENP luc ctr
CCc1nnc(NC(=O)[C@@H](NC(=O)c2cc(OC)cc(OC)c2)C(C)C)s1,2,-6,-1,3,4,.,.,.,.,.
COC(=O)C(C(C)=O)C1=C/C(=N\S(=O)(=O)c2ccc(C)cc2)c2ccccc2C1=O (stereo unspecified),4,-3,3,-3,9,.,.,.,.,.
CCOc1ccc(-c2cnc3ccccc3n2)cc1,-3,98*,96*,93*,-441,8,61*,79*,88*,58*
COc1cc(/C=N/NC(=O)c2nonc2C)ccc1O,1,77*,67*,82*,15,89*,89*,98*,97*,89*
O=S(=O)(O)c1ccc(SCc2ccccc2)nc1,0,5,17,10,13,.,.,.,.,.
Brc1ccc2nc(-c3c[nH]c4ccccc34)cn2c1,0,24,81*,79*,-157,49,90*,97*,68*,90*
COc1ccc(C(=O)Cn2c(C)nc([N+](=O)[O-])c2Br)cc1,3,6,-12,0,6,.,.,.,.,.
OC(COCC1CC=CCC1)Cn1cnc2ccccc21 (stereo unspecified),-4,-3,9,8,20,.,.,.,.,.
Oc1ccc(/C=N/Nc2cccc3cccnc23)c(O)c1,-38,77*,89*,82*,-22,73*,89*,99*,65*,20
Cc1ccc2c(c1)N=C(c1ccc(Cl)cc1)CO2,3,98*,96*,95*,-270,83*,82*,85*,80*,57*
CC1CCN(c2ccc(-c3cccs3)nn2)CC1,1,96*,99*,94*,-32,64*,96*,102*,94*,43
Cc1cc(/C=C2\Cc3ccccc3C2=O)c(C)n1-c1ccccc1,-29,5,48,65*,-393,46,91*,97*,68*,14
COCCn1c(C)cc(C(=O)CSc2nc3ccccc3s2)c1C,0,-8,54*,21,2,55*,47,80*,43,26
C=CCNC(=O)COc1cc(C)cc(C)c1C,2,-5,-7,-4,7,.,.,.,.,.
CC(=O)Nc1nc(C)c(C(C)=O)s1,-1,-10,-5,-8,10,.,.,.,.,.
Cc1cc(-c2ccccc2)n2nc(N)nc2n1,3,-3,-12,-5,-418,.,.,.,.,.
CC(C)CNC(=O)CCc1nc(-c2ccccc2)no1,8,4,-12,-4,21,.,.,.,.,.
O=C(N/N=C/c1ccccc1Cl)c1n[nH]c2c1CCCC2,0,98*,69*,86*,11,-10,-2,-2,26,-14
CN(C)c1nc(N)ncc1-c1ccc(Oc2ccccc2)cc1,2,-2,-2,-1,19,.,.,.,.,.
c1c2c(cc3sc(N4CCOCC4)nc13)OCO2,-57,89*,60*,76*,-2,85*,86*,99*,95*,88*
Cc1cnc(NC(=O)COc2ccc3c(c2)CCC3)s1,-1,45,52*,13,4,-15,4,22,13,2
Cc1ncoc1C(=O)Nc1ccc2c(c1)OCCO2,0,77*,64*,60*,3,70*,66*,89*,91*,72*
Cc1cc(=O)[nH]c(N/N=C/c2ccccc2Cl)n1,-1,4,-14,-6,-26,.,.,.,.,.
Cc1ccccc1-c1nc2sc3c(c2c(=O)o1)CCC3,-28,79*,88*,83*,-54,9,8,53*,38,7
Cc1cc(C(=O)Nc2ccc(F)cc2C)n(-c2ccccc2)n1,2,-7,-18,-11,17,.,.,.,.,.
SMILES,SENP1 inh,SENP7 block,SENP6 inh,SENP8 block-1,SENP8 block-2,SENP8 conf,SENP6 confirm,SENP7 confirm,Casp3 SENP sel,SENP luc ctr
Cc1c(NC(=S)N/N=C/c2ccc(N(C)C)cc2)c(=O)n(-c2ccccc2)n1C,-49,6,-12,2,-373,.,.,.,.,.
CCOc1ccc(C(=O)O/N=C(\N)c2ccccn2)cc1,0,100*,98*,97*,7,98*,99*,102*,98*,73*
CC(=NCc1ccco1)c1c(C)[nH]n(-c2nc3ccccc3s2)c1=O,-4,2,65*,24,14,3,2,73*,50,17
O=C(O)c1cccc(NC(=O)C2CCCO2)c1 (stereo unspecified),2,14,6,0,8,.,.,.,.,.
Cn1c(/C=N/Nc2nc3ccccc3[nH]2)nc2ccccc21,0,74*,83*,60*,16,62*,59*,82*,52*,15
c1ccc(N2CCN(c3nc4cc5c(cc4s3)OCO5)CC2)cc1,-26,-4,-2,-2,-2,.,.,.,.,.
CC(=O)Nc1ccc2c(c1)OCCOCCOc1cc(NC(C)=O)ccc1OCCOCCOCCO2,.,2,-14,-2,.,.,.,.,.,.
CC(=O)Nc1ccccc1C(=O)C(=O)Nc1ccc(F)c(Cl)c1,2,1,7,2,17,.,.,.,.,.
N[C@@H](Cc1ccc(O)c(O)c1)C(=O)O,-5,.,.,.,3,.,.,.,.,.
Cc1nc(NC(=O)c2cccc(Cl)c2)sc1C(=O)N1CCCCC1,-5,68*,72*,57*,-40,2,30,6,3,10
C(=N\Nc1ccccn1)/c1ccc(N2CCOCC2)cc1,18,48,19,33,-207,.,.,.,.,.
COc1ccccc1-c1nnc(Nc2nc3c(OC)cccc3s2)o1,-48,76*,34,-30,-316,-17,-11,32,49,44
